According to ChEMBL document CHEMBL2146399, “Anti-androgen receptor activity of apoptotic CK2 inhibitor CX4945 in human prostate cancer LNCap cells” (Bioorg Med Chem Lett, 2012):
Activity calls are given as the source filed them. The calls are words filed in the database; no cut-off is given here.

How the values were obtained:
[1] = test system: LNCaP; test: Inhibition of Akt phosphorylation in human LNCAP cells at 0.1 to 30 uM after 30 mins by Western blot analysis; assay type: cell-based
Procedure, shortened: (§1)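 Western blot: cells homogenized and spun at 10,000 g for 15 min. Supernatant kept as cytoplasmic fraction; nuclear proteins extracted with a kit. Denatured proteins run on gels, transferred to PVDF, probed with specific antibodies, and detected by enhanced chemiluminescence.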

[2] = test system: LNCaP; test: Downregulation of survivin expression in human LNCAP cells at 0.1 to 30 uM after 24 hrs by Western blot analysis; assay type: functional, cell-based; procedure, shortened: as §1
[3] = Cytotoxicity against human RWPE1 cells assessed as cell viability at 10 uM after 3 days by CCK8 method; assay type: cell-based, RWPE-1; settings: read-out: Activity
Procedure, shortened: (§2)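 Normal prostate RWPE-1 cells kept in keratinocyte serum-free medium with 0.05 mg/ml bovine pituitary extract and 5 ng/ml recombinant human EGF. Cells seeded at 1 10^4 per well, cultured 24 h, then treated 1–3 days. Viability measured by CCK-8 in triplicate.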

[4] = test system: LNCaP; test: Downregulation of CK2alpha expression in human LNCAP cells assessed as reduction of nuclear protein level at 10 uM after 12 to 24 hrs by Western blot analysis; assay type: functional, cell-based; procedure, shortened: as §1
[5] = test system: LNCaP; test: Cytotoxicity against human LNCAP cells assessed as cell viability at 1 to 10 uM after 1 day by luciferase assay; assay type: cell-based; settings: 24 h, in the assay text read “by CCK-8 assay” for “by luciferase assay”
Procedure, shortened: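 LNCaP cells lentivirally transduced with an AR luciferase reporter and selected with 30 µg/ml puromycin. Cells at 4 10^4 per well, kept 1 day in 10% stripped FBS, then treated 1 day in 0.1% stripped FBS with or without 0.1 µM DHT. Luciferase measured for AR activation and CCK-8 for viability; Student's t-test.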

[6] = test system: LNCaP; test: Cytotoxicity against human LNCAP cells assessed as cell viability at 10 uM by CCK8 method; assay type: functional, cell-based; settings: TDE = time-dependent effect
[7] = Cytotoxicity against human RWPE1 cells assessed as cell viability after 1 to 3 days by CCK8 method; assay type: cell-based; settings: rwpe-1; procedure, shortened: as §2
[8] = test system: LNCaP; test: Induction of apoptosis in human LNCAP cells at 30 uM after 72 hrs by AnnexinV staining based fluorescent microscopy; assay type: functional, cell-based
Procedure, shortened: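 LNCaP cells (5 10^4) plated on coverslips coated with 1% gelatin and treated 72 h. Annexin V kit staining, fixation in 2% formaldehyde, nuclei counterstained with 10 µg/ml DAPI. Annexin V-positive cells counted by fluorescence microscopy.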

[9] = test system: LNCaP; test: Downregulation of CK2alpha expression in human LNCAP cells assessed as reduction of cytosolic protein level at 10 uM after 12 to 24 hrs by Western blot analysis; assay type: functional, cell-based; procedure, shortened: as §1
[10] = test system: LNCaP; test: Cytotoxicity against human LNCAP cells assessed as cell viability after 4 days by CCK8 method; assay type: functional, cell-based; settings: 96 h
Procedure, shortened: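 LNCaP cells grown in RPMI1640 with 10% FBS plus penicillin/streptomycin at 37 °C, 5% CO2. Cells seeded at 3 10^3 per well, cultured 24 h, then exposed to compound for 4 days. Viability read by CCK-8 absorbance, in triplicate.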

[11] = test system: LNCaP; test: Induction of apoptosis in human LNCAP cells assessed as increase in caspase3 activation at >10 uM after 1 to 2 days; assay type: functional, cell-based
Procedure, shortened: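 LNCaP cells seeded at 1 10^4 per well, cultured 24 h, then treated 1 or 2 days. Caspase-3 activity read with a commercial caspase-3 kit in triplicate. Significance by Student's t-test, P < 0.05.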

[12] = test system: LNCaP; test: Antiapoptotic activity against human LNCAP cells assessed as cell survival at 10 uM after 1 day by CCK8 method; assay type: functional; settings: 24 h, read-out: Activity

Compound | inhibition [1] | Activity [2] | viability at 72 h, 10 µM [3] [%] | Activity [4] | Activity [5] | Activity [6] | Activity [7] | Activity [8] | Activity [9] | IC50 [10] [µM] | Activity [11] | viability at 10 µM [12] [%]
O=c1cc(N2CCOCC2)oc2c(-c3ccccc3)cccc12 | Active | Active |  |  |  |  |  |  |  |  |  | 
O=C(O)c1ccc2c(c1)nc(Nc1cccc(Cl)c1)c1ccncc12 [SILMITASERTIB] |  |  | 94 | Active | Non-toxic | tde | Non-toxic | Active | Active | 4.59 | Active | 72
